Source: ChEMBL document CHEMBL3745708, “Design of α7 nicotinic acetylcholine receptor ligands using the (het)Aryl-1,2,3-triazole core: Synthesis, in vitro evaluation and SAR studies” (Eur J Med Chem, 2016)

How the values were obtained:
[1] = target: Neuronal acetylcholine receptor subunit alpha-7 (Rattus norvegicus, UniProt Q05941); assay: Displacement of [125I]alpha-bungarotoxin from alpha7 nAchR in rat frontal cortices
In short: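 Competition binding against [125I]-α-bungarotoxin as reference radioligand at α7 nAChR. IC50 read graphically for each compound, then converted to Ki.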

[2] = target: Neuronal acetylcholine receptor; alpha4/beta2 (Homo sapiens, UniProt P17787+P43681); assay: Displacement of [3H]cytisine from human recombinant alpha4beta2 nicotinic receptor expressed in SH-SY5Y cells after 120 mins by scintillation counting; assay type: cell-based
In short: (§1)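 Selectivity binding run by an outside contract lab on cells transfected with the human recombinant receptor. Reference radioligands: [3H]cytisine for α4β2 and [3H]BRL 43694 for 5-HT3.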

[3] = target: T1, 5-hydroxytryptamine receptor 3A (Homo sapiens, UniProt P46098); assay: Displacement of [3H]BRL 43694 from human 5-HT3 receptor expressed in CHO cells after 120 mins by scintillation counting; assay type: cell-based; in short: as §1
T1 sequence (P46098 whole entry): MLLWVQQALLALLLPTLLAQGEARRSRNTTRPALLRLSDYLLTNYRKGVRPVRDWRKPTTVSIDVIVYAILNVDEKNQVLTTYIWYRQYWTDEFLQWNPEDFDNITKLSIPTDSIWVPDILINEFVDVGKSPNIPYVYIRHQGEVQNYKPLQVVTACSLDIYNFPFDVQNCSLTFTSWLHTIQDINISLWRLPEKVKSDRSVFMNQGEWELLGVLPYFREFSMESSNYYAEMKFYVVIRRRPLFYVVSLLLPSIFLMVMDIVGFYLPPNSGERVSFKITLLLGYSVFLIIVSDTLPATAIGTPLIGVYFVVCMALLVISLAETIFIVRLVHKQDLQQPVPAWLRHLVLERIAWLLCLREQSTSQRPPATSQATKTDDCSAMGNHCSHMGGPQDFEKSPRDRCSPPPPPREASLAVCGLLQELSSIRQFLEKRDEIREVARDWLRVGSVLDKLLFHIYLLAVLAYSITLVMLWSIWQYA

Chain of Neuronal acetylcholine receptor; alpha4/beta2 (P17787 whole entry): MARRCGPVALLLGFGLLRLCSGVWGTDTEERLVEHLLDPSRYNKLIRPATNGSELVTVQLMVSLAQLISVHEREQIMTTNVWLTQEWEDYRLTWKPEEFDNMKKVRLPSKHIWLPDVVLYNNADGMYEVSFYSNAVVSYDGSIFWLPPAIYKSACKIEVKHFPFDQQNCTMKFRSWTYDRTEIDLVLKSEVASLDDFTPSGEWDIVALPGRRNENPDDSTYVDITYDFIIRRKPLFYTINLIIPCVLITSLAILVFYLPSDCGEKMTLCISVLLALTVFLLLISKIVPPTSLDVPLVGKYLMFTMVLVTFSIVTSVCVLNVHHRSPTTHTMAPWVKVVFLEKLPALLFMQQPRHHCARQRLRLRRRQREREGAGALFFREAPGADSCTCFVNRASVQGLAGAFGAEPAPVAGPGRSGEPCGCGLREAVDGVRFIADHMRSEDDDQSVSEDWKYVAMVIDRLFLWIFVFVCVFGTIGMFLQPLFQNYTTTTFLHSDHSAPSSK
Chain of Neuronal acetylcholine receptor; alpha4/beta2 (P43681 whole entry): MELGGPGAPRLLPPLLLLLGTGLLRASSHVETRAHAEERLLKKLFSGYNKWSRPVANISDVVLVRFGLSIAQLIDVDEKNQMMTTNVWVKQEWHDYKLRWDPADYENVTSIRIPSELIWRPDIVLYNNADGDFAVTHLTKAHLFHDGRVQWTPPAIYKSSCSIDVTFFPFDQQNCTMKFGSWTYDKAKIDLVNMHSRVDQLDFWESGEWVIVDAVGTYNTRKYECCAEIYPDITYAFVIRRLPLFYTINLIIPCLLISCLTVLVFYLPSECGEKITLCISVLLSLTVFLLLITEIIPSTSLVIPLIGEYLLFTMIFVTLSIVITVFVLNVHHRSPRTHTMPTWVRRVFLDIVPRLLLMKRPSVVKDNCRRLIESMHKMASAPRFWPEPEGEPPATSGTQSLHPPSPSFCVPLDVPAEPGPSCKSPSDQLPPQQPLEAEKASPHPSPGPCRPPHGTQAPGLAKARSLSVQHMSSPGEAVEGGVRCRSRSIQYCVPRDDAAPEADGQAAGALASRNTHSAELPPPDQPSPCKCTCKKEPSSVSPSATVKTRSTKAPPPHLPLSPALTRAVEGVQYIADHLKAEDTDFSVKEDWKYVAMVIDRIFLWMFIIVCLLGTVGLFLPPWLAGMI
Chain of Neuronal acetylcholine receptor subunit alpha-7 (Q05941 whole entry): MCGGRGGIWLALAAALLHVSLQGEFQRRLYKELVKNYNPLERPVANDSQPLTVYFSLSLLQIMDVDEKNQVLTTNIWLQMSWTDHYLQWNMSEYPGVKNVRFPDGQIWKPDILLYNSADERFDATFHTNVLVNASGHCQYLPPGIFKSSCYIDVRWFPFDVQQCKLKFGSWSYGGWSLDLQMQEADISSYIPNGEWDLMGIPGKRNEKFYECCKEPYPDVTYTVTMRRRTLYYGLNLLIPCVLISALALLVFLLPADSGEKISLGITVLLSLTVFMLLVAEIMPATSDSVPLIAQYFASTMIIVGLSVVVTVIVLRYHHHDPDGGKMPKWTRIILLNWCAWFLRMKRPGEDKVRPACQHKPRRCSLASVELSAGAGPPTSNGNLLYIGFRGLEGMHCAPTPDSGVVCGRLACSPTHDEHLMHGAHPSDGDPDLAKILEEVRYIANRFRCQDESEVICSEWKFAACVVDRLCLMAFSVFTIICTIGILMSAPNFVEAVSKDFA

SMILES | Ki [1] [nM] | also measured
COc1ccc(-c2cn([C@H]3CN4CCC3CC4)nn2)cc1 | 11 | 
OCCOc1ccc(-c2cn([C@H]3CN4CCC3CC4)nn2)cc1 | 215 | 
FCCc1ccc(-c2cn([C@H]3CN4CCC3CC4)nn2)cc1 | 230 | 
OC1(c2cn(-c3ccc(Br)cc3)nn2)CN2CCC1CC2 (stereo not drawn) | > 1000 | 
COc1ccccc1-c1cn([C@H]2CN3CCC2CC3)nn1 | 112 | 
O=C(N[C@H]1CN2CCC1CC2)c1ccc(Cl)cc1 [PNU-282987] | 17 | 
COCOCCOc1ccc(-c2cn([C@H]3CN4CCC3CC4)nn2)cc1 | 225 | 
OCCc1ccc(-c2cn([C@H]3CN4CCC3CC4)nn2)cc1 | 130 | 
c1cc(-c2cn([C@H]3CN4CCC3CC4)nn2)ccn1 | 141 | 
FCc1ccc(-c2cn([C@H]3CN4CCC3CC4)nn2)cc1 | 21 | 
Fc1ccc(-c2cn([C@H]3CN4CCC3CC4)nn2)cc1 | 15 | 
OCc1ccc(-c2cn([C@H]3CN4CCC3CC4)nn2)cc1 | 10 | 
c1cc2cc(-c3cn(C4CN5CCC4CC5)nn3)ccc2[nH]1 (stereo not drawn) |  | Ki [2]: 750 nM; Kd [1]: 120 nM; Ki [3]: 52 nM
COc1ccc(-n2cc(C3(F)CN4CCC3CC4)nn2)cc1 (stereo not drawn) | > 1000 | 
FCCOc1ccc(-c2cn([C@H]3CN4CCC3CC4)nn2)cc1 | 190 | 
COc1ccc(-n2cc(C3(O)CN4CCC3CC4)nn2)cc1 (stereo not drawn) | > 1000 | 
COc1cccc(-c2cn([C@H]3CN4CCC3CC4)nn2)c1 |  | Ki [2]: 1000 nM; Ki [3]: 3 nM
c1cc2cc(-c3cn([C@H]4CN5CCC4CC5)nn3)ccc2o1 |  | Ki [2]: 1000 nM; Ki [3]: 3 nM
O=C(N[C@@H]1CN2CCC1CC2)c1cc2ccoc2cn1 | 1.27 | 
